Results from ChEMBL document CHEMBL1130202, “Biologically active heteroarotinoids exhibiting anticancer activity and decreased toxicity” (J Med Chem, 1997).
The source made the active and inactive calls. The rule behind the calls is not given here.

Columns and labels:
[1] = tested on: CC-B; experiment: Relative transcriptional activation activity relative to t-RA; type: functional, Homo sapiens
Method in brief: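 CC-B reporter cells (CC-1 cervical line carrying a CAT gene under a RARE with a tk promoter) were seeded at 4×10^5 cells/well in MEM with nonessential amino acids, pyruvate and 10% FBS, the serum lots having negligible t-RA by HPLC. Triplicate cultures were screened at 10^-6 M with 0.1% DMSO final. After 48 h, CAT activity ([3H]acetyl-CoA) per mg protein was taken as treated/control and expressed relative to t-RA. Average of three experiments.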

[2] = species: Mus musculus; experiment: Effect of compound on Spleen to body weight ratios in mice at mid dose 1 on day 65; type: functional
Method in brief: (§1)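 Male B6D2F1 mice dosed daily by gavage with compound in corn oil; vehicle 1 (corn oil) controls run to termination on day 65. Low, mid 1, mid 2 and high dose groups, with dosage increases partway through the study. Organ-to-body weight ratios (×1000) taken at necropsy on day 65, reported as mean ± SD for 4 to 8 animals and as % difference from vehicle.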

[3] = species: Mus musculus; experiment: Effect of compound on Spleen to body weight ratios in mice at mid dose 2 on day 65; type: functional; method in brief: as §1
[4] = species: Mus musculus; experiment: Effect of compound on adrenal to body weight ratios in mice at low dose on day 65; type: functional; method in brief: as §1
[5] = species: Mus musculus; experiment: Effect of compound on adrenal to body weight ratios in mice at mid dose 1 on day 65; type: functional; method in brief: as §1
[6] = species: Mus musculus; experiment: Effect of compound on adrenal to body weight ratios in mice at mid dose 2 on day 65; type: functional; method in brief: as §1
[7] = species: Mus musculus; experiment: Effect of compound on right testicle to body weight ratios in mice at low dose on day 65; type: functional; method in brief: as §1
[8] = species: Mus musculus; experiment: Effect of compound on right testicle to body weight ratios in mice at mid dose 1 on day 65; type: functional; method in brief: as §1
[9] = species: Mus musculus; experiment: Total dose of 10% weight loss in mice at high dose; type: functional
[10] = species: Mus musculus; experiment: Total dose of 10% weight loss in mice at low dose; type: functional
[11] = species: Mus musculus; experiment: Total dose of 10% weight loss in mice at mid dose 1; type: functional
[12] = species: Mus musculus; experiment: Total dose of 10% weight loss in mice at mid dose 2; type: functional
[13] = species: Mus musculus; experiment: Effect of compound on thymus to body weight ratios in mice at low dose on day 65; type: functional
Method in brief: (§2)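 Male B6D2F1 mice were dosed daily by gavage in corn oil, with TTNPB given at 0.1–0.8 or 0.01/0.05 mg/kg/day. Thymus-to-body weight ratio (×1000) was taken at necropsy on day 65 against vehicle 1, or on day 25 for the 0.01/0.05 groups against vehicle 2. Mean ± SD of 4–8 animals, reported as % difference from vehicle.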

[14] = species: Mus musculus; experiment: Effect of compound on thymus to body weight ratios in mice at mid dose 1 on day 65; type: functional; method in brief: as §2
[15] = species: Mus musculus; experiment: Effect of compound on thymus to body weight ratios in mice at mid dose 2 on day 65; type: functional; method in brief: as §2
[16] = species: Mus musculus; experiment: Effect of compound on white blood cells levels in mice at mid dose 2 on day 65; type: functional
Method in brief: (§3)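 Male B6D2F1 mice were gavaged daily with compound in corn oil at low, mid 1, mid 2 or high dose. Serum triglycerides and circulating white blood cells were measured on the stated day (8, 29, 36, 65). Values are group mean ± SD expressed as % relative to corn-oil vehicle, with significance at p ≤ 0.05.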

[17] = species: Mus musculus; experiment: Enlarged lymph in gross pathological observations in mice with hypervitaminosis A at low dose with gross observations/total number of mice in group; 1/16; type: functional, organism-based
[18] = species: Mus musculus; experiment: Effect of compound on right testicle to body weight ratios in mice at mid dose 2 on day 65; type: functional; method in brief: as §1
[19] = species: Mus musculus; experiment: Effect of compound on serum Alkaline phosphatase levels in mice at high dose on day 36; type: functional
Method in brief: (§4)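 Male B6D2F1 mice dosed daily by oral gavage in corn oil at low, mid 1, mid 2 or high dose. Blood sampled on set days (8, 29, 36, 65) for clinical chemistry, serum alkaline phosphatase and triglycerides. Group mean ± SD reported as % relative to vehicle 1; significance p < 0.05 versus corn oil vehicle.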

[20] = species: Mus musculus; experiment: Effect of compound on serum Alkaline phosphatase levels in mice at low dose on day 65; type: functional; method in brief: as §4
[21] = species: Mus musculus; experiment: Effect of compound on serum Alkaline phosphatase levels in mice at mid dose 2 on day 65; type: functional; method in brief: as §4
[22] = species: Mus musculus; experiment: Effect of compound on serum triglycerides levels in mice at mid dose 1 on day 29; type: functional; method in brief: as §3
[23] = species: Mus musculus; experiment: Effect of compound on serum triglycerides levels in mice at mid dose 1 on day 36; type: functional; method in brief: as §3
[24] = species: Mus musculus; experiment: Enlarged spleen in Gross pathological observations in mice with hypervitaminosis A at high dose with gross observations/total number of mice in group; 0/16; type: functional, organism-based
[25] = species: Mus musculus; experiment: Approximate day to 10% weight loss in mice at high dose; type: functional
Method in brief: (§5)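 Male B6D2F1 mice dosed daily by gavage in corn oil; body weights followed to termination (day 65, or day 25 for TTNPB 0.01/0.05 mg/kg/day groups) and compared with the matching vehicle group. Value is approximate day of onset of 10% body weight reduction versus vehicle.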

[26] = species: Mus musculus; experiment: Approximate day to 10% weight loss in mice at mid dose 2; type: functional; method in brief: as §5
[27] = species: Mus musculus; experiment: Skin scaling in mice at low dose with Hypervitaminosis; 0/16; type: functional, organism-based
Method in brief: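 Male B6D2F1 mice were dosed daily by gavage in corn oil and observed for skin scaling of the ears, mouth, nose, eyelids, feet, tail or ventral body. Results are given as affected animals over animals in the group, with the day of first observation.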

[28] = species: Mus musculus; experiment: Calculated 30-day maximally tolerated dose based on 10% weight loss in mice at mid dose 2; type: functional
[29] = species: Mus musculus; experiment: Compound total dose to termination (day 25/65) in low dose; type: functional
Method in brief: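 Male B6D2F1 mice given daily oral gavage in corn oil; dosages increased during the study (day 30 or day 51 depending on compound). Cumulative dose in mg/kg administered up to termination (day 65, or day 25 for TTNPB 0.01/0.05 mg/kg/day groups).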

[30] = species: Mus musculus; experiment: Calculated 30-day maximally tolerated dose based on 10% weight loss in mice at high dose; type: functional
[31] = species: Mus musculus; experiment: Calculated 30-day maximally tolerated dose based on 10% weight loss in mice at low dose; type: functional
[32] = species: Mus musculus; experiment: Calculated 30-day maximally tolerated dose based on 10% weight loss in mice at mid dose 1; type: functional
[33] = species: Mus musculus; experiment: Approximate day to 10% weight loss in mice at low dose; type: functional; method in brief: as §5
[34] = species: Mus musculus; experiment: Effect of compound on serum triglycerides levels in mice at high dose on day 29; type: functional; method in brief: as §4
[35] = species: Mus musculus; experiment: Approximate day to 10% weight loss in mice at mid dose 1; type: functional; method in brief: as §5
[36] = species: Mus musculus; experiment: Fracture incidence in mouse at mid dose 1; 0/8
[37] = species: Mus musculus; experiment: Average number of fractures per mouse at low dose
[38] = species: Mus musculus; experiment: Average number of fractures per mouse at high dose
[39] = species: Mus musculus; experiment: Average number of fractures per mouse at mid dose 2
[40] = species: Mus musculus; experiment: Effect of compound on serum Alkaline phosphatase levels in mice at high dose on day 29; type: functional; method in brief: as §4
[41] = Mortality rate in mice in mid dose 1; type: ADME; settings: mouse, in vivo
Method in brief: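 Male B6D2F1 mice given compound daily by gavage in corn oil at the stated dose levels, with corn oil vehicle controls. Deaths counted as animals found dead or sacrificed moribund, with day(s) of death recorded. Heteroarotinoid groups ran to day 65 and low-dose reference groups to day 25.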

SMILES	Relative activity [1]	Activity [2]	Activity [3]	Activity [4]	Activity [5]	Activity [6]	Activity [7]	Activity [8]	Dose [9]	Dose [10]	Dose [11]	Dose [12]	Activity [13]	Activity [14]	Activity [15]	Activity [18]	Activity [19]	Activity [20]	Activity [21]	Activity [22]	further results
CC(/C=C/C=C(\C)c1ccc2c(c1)C(C)(C)CCO2)=C\C(=O)O	50	2.5	2.7	0.3	0.3	0.3	3.2	2.9	952.8 mg/kg	>207.1 mg/kg	>414.2 mg/kg	732.4 mg/kg	1.6	1.6	1.5	3.3	91.9	115.7	136.8	167.3	Activity [16]: 4.51; Activity [17]: inactive; Activity [23]: 202.8; Activity [24]: inactive; Activity [25]: 53; Activity [26]: 61; Activity [27]: inactive; Max tolerated dose [28]: 24.4 mg/kg; Total dose [29]: 207.1 mg/kg; Max tolerated dose [30]: 31.8 mg/kg; Max tolerated dose [31]: >6.9 mg/kg; Max tolerated dose [32]: >13.8 mg/kg; Activity [33]: >65; Activity [34]: 208.2; Activity [35]: >65; Activity [36]: inactive; Activity [37]: 0; Activity [38]: 1; Activity [39]: 0.6
CC(/C=C/C=C(\C)c1ccc2c(c1)C(C)(C)CCS2)=C\C(=O)O	52	2	2.2	0.3	0.3	0.3	2.6	3.1	1016.8 mg/kg	>207.1 mg/kg	>414.2 mg/kg	>828.4 mg/kg	1.7	1.5	1.6	2.8	84.6	127.5	137	174.1	Activity [17]: inactive; Activity [40]: 94.6; Activity [23]: 212.7; Activity [24]: inactive; Activity [25]: 54; Activity [26]: >65; Activity [27]: inactive; Max tolerated dose [28]: >27.6 mg/kg; Total dose [29]: 207.1 mg/kg; Max tolerated dose [30]: 33.9 mg/kg; Max tolerated dose [31]: >6.9 mg/kg; Max tolerated dose [32]: >13.8 mg/kg; Mortality [41]: 1 day of death; Activity [33]: >65; Activity [34]: 164.2; Activity [35]: >65; Activity [36]: inactive; Activity [37]: 0; Activity [38]: 0.3; Activity [39]: 0
C/C(=C\c1ccc(C(=O)O)cc1)c1ccc2c(c1)C(C)(C)CCO2	31	5	7.1	0.3	0.4	0.3	1.9	2	280.8 mg/kg	147.1 mg/kg	190.2 mg/kg	220.6 mg/kg	1.5	1.3	0.9	1.9	86.3	115	134.8	175.9	Activity [16]: 6.55; Activity [40]: 103.1; Activity [25]: 36; Activity [26]: 41; Max tolerated dose [28]: 7.4 mg/kg; Max tolerated dose [30]: 9.4 mg/kg; Max tolerated dose [31]: >4.9 mg/kg; Max tolerated dose [32]: 6.3 mg/kg; Mortality [41]: 0 day of death; Activity [33]: >65; Activity [34]: 192; Activity [35]: 51; Activity [37]: 0.4; Activity [38]: 1.3; Activity [39]: 3.4
